High-throughput results: PubChem BioAssay, several laboratories
An excerpt weighted towards active compounds, which were near 1.7% of everything screened.
T cell HTS: T cell immune modulators affecting CD8 T cell-vesicle binding. AID 2052. 2C CD8+ T cell-vesicle binding, flow cytometry; hits give low values. 0.068% of 330,000 active. response (vesicle binding), % at 7 µM;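 active = response, share of CD8 T cells binding vesicles, and their 90th percentile fluorescence all below set limits, cut at about 80% in these data, passing the limit was not always enough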;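 also: values below 100% mean blocked vesicle binding to the CD8+ T cells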
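Benchmarks: naked versus QL9-loaded vesicles / Assay system: purified 2C TCR transgenic mouse naive CD8+ T cells / Technique: high-throughput flow cytometry with anti-B7-1 and anti-CD8 staining / Timing: Cell–vesicle co-incubation 1.5 h at 37 °C, staining 20 min on ice / Read-out: percent CD8+ FL2 mean versus row control / Probe or stimulus: QL9-loaded Drosophila micro-vesicles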
PP5 primary: inhibitors of human protein phosphatase 5 (PP5). purified PP5c, OMFP substrate fluorescence. inhibition, % at 6.7 µM. 0.18% of 320,000 active;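 active = inhibition above the campaign's mean inhibition across all tested compounds plus 3 SD, cut at about 9.5% in these data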
JMJD2C inh: blocks human GASC-1 demethylase activity; Q9H3R0; GST-JMJD2C(1-420) H3K9me3 demethylation, DELFIA europium; inhibition, % at 2.35 µM; 0.069% of 330,000 active;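 active = more than half of a compound's replicate wells show inhibition beyond 50%, single wells judged on their own value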;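 also: signal counts dimethyl H3K9 product captured on neutravidin plate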
HTR2A ag: agonists of mouse serotonin 5-HT2A receptor (HTR2A). P35363. CHO-K1 mHTR2A beta-arrestin complementation, luminescence; percent of 30 µM serotonin response. activation, % at 7.6 µM. 0.66% of 360,000 active;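 active = activation above a run cutoff, the mean activation of all tested compounds plus 3 SD, cut at about 14% in these data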
Target sequence (P35363 whole entry, looked up): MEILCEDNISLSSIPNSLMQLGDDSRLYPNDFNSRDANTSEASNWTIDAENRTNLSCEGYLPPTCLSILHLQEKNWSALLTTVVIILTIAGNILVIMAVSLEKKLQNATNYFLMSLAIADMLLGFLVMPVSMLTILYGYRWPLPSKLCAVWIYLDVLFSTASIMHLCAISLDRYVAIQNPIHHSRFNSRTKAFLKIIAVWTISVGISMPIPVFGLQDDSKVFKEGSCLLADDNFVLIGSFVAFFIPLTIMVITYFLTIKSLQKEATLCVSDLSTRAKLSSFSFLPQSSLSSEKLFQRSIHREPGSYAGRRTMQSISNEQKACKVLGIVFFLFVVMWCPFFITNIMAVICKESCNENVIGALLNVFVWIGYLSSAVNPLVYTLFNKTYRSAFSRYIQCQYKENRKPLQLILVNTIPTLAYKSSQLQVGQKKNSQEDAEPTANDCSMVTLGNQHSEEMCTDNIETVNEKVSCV
PP1 inh: PP1-alpha (human) inhibition in PP5 counter-screen | purified PP1alpha, OMFP fluorescence | AID 2235 | inhibition, % at 6.7 µM | 0.9% of 320,000 active | P62136;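 active = inhibition above the mean inhibition of all tested compounds plus 3 SD, computed separately for each screening campaign, cut at about 15% in these data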
OPRM1 ag: activates human mu opioid receptor in HTR2A counterscreen. shares compounds with HTR2A ag. U2OS OPRM1 beta-arrestin PathHunter, luminescence; DMSO 0%, DAMGO 9.3 µM 100%. activation, % at 9.3 µM. 5.3% of 2,300 active;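 active = mean activation above the mean of DMSO-only wells plus 3 SD, cut at about 0.5% in these data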
HTR2A ag conf: confirmation of mouse HTR2A serotonin receptor agonists; 19% of 2,300 active; CHO-K1 PathHunter beta-arrestin recruitment, luminescence; DMSO 0%, 30 µM serotonin 100%; AID 624381; activation, % at 7.6 µM; shares compounds with HTR2A ag;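 active = mean activation across triplicates above the hit threshold derived in the original primary screen, cut at about 15% in these data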
Of the large screens only hits and unclear results are named; the others gave an inactive call (follow-up assays come after a bar, where shown).

CCOc1ccc(NC(=O)CN(C)C(=O)c2n[nH]c(=O)c3ccccc23)cc1OCC	none (no result: T cell HTS, PP5 primary, JMJD2C inh, PP1 inh)
COc1ccc(NC(=O)C2CCN(S(=O)(=O)c3cccc4cccnc34)CC2)cc1OC	HTR2A ag 16.9 | OPRM1 ag inactive | HTR2A ag conf inactive
CN(C)c1ccc(C(C(=O)NCc2ccccc2)N(Cc2ccco2)C(=O)c2snc(C(N)=O)c2N)cc1 (configuration not stated)	HTR2A ag 16.2 | OPRM1 ag inactive | HTR2A ag conf inactive
COc1cc(/C=C2\CCc3ccccc3C2=O)cc(OC)c1OC	HTR2A ag 19 | OPRM1 ag inactive | HTR2A ag conf inactive
COc1ccc(Nc2nc(N3CCN(C)CC3)nc3ccccc23)c(OC)c1	HTR2A ag 16 | OPRM1 ag inactive | HTR2A ag conf 19
O=C(NCCCO)C(=O)NCC1OCCCN1S(=O)(=O)c1cccs1 (configuration not stated)	HTR2A ag 15.5 | OPRM1 ag 0.9 | HTR2A ag conf inactive
Cc1ccc(C2C3=C(CCCC3=O)N=C3c4ccccc4C(=O)C32)cc1 (configuration not stated)	none
O=C(O)[C@H]1CCCC[C@H]1C(=O)NCCc1ccccc1	none
Cn1c(SCC(=O)Nc2cccc(S(=O)(=O)NC3=NCCCCC3)c2)nnc1-c1ccccc1	none
COc1ccc(CN(C)Cc2ccccc2)c(OC)c1OC	none
CCN(CC)C(=O)c1ccc(-c2nnc(Nc3ccc(C(=O)NC)cc3)c3ccccc23)cc1	HTR2A ag 14 | OPRM1 ag inactive | HTR2A ag conf inactive
C=CCOC(=O)C1=C[C@@H](c2ccc3c(c2)OCO3)C[C@@H](OCc2ccc(CO)cc2)O1	none
COCCN(CC(=O)Nc1cccc(C)c1C)C(=O)Cc1ccsc1	none (no result: PP5 primary, PP1 inh)
COc1ccc(-c2ccc(CN3C(C(C)C)C(=O)N(Cc4cn(Cc5ccco5)nn4)CCS3(=O)=O)cc2)cc1 (configuration not stated)	HTR2A ag 18.0 (no result: T cell HTS, PP5 primary, JMJD2C inh, PP1 inh) | OPRM1 ag inactive | HTR2A ag conf inactive
COc1ccccc1N1CCN(C(=O)CN(C)S(=O)(=O)c2ccc3c(c2)c(=O)n(C)c(=O)n3C)CC1	none
CN(CCOc1ccccc1)Cc1ccccc1	HTR2A ag 20 (no result: T cell HTS, PP5 primary, JMJD2C inh, PP1 inh) | OPRM1 ag inactive | HTR2A ag conf 37
CCN(CC)C(=O)[C@H]1CC(CC(=O)NCCCn2ccnc2)C(=O)N2CCc3c([nH]c4ccccc34)[C@]12C (some centres not stated)	none (no result: PP5 primary, PP1 inh)
COC(=O)c1ccc(NC(=O)CS(=O)(=O)Cc2ccccc2)cc1	none
Cc1cccc(N2CCN(C(=O)c3cc4ccccc4oc3=O)CC2)c1C	HTR2A ag 16 | OPRM1 ag inactive | HTR2A ag conf inactive
COc1ccc(-c2cc(C(=O)Nc3cc(OC)c(OC)c(OC)c3)[nH]n2)c(C)c1	none (no result: T cell HTS, PP5 primary, JMJD2C inh, PP1 inh)
O=C(CSc1n[nH]c(-c2ccccn2)n1)Nc1ccccc1	HTR2A ag 14.8 | OPRM1 ag inactive | HTR2A ag conf inactive
O=C(NC1CCC(O)CC1)c1ccc(NS(=O)(=O)c2cccc([N+](=O)[O-])c2)cc1 (configuration not stated)	HTR2A ag 15 | OPRM1 ag inactive | HTR2A ag conf inactive
CCOc1ccccc1C=C1CCc2ccccc2C1=O	HTR2A ag 30 (no result: T cell HTS, PP5 primary, JMJD2C inh, PP1 inh) | OPRM1 ag inactive | HTR2A ag conf inactive
CCc1c(C)nn(C(=O)/C(C#N)=C\N(C)C)c1C	HTR2A ag 42.4 | OPRM1 ag inactive | HTR2A ag conf inactive
O=C(OC1CCCCC1=O)c1cc(S(=O)(=O)N2CCOCC2)ccc1F (configuration not stated)	HTR2A ag 15.3 | OPRM1 ag 1.1 | HTR2A ag conf inactive
COc1ccccc1CNC(=O)C1CCC1	HTR2A ag 15.3 | OPRM1 ag inactive | HTR2A ag conf inactive
CCC(C)NC(=O)c1cn(CC)c2ccc(S(=O)(=O)N3CCCCCC3)cc2c1=O (configuration not stated)	none
Cc1ccc(CNC(=O)c2ccc(N3CCC4(CC3)CC(c3cccc(Br)c3)=NO4)c(NC(=O)c3ccco3)c2)cc1	none
CCOC(=O)c1ccc(NC(=O)N2CCN(C(=O)C3CCCO3)CC2)cc1 (configuration not stated)	none
O=C1C2CCc3ccccc3C2N1c1ccccc1 (configuration not stated)	HTR2A ag 18.4 | OPRM1 ag inactive | HTR2A ag conf inactive
COc1ccc(-c2oc3cccnc3c2-c2ccc(OC)nc2)cc1	none
